Assay results collected from several papers.
Protocols differ between the studies behind these lines.
Kir1 channel protein: Kir1 channel protein (Aedes aegypti, UniProt L0EQS9)
HTR5A: 5-hydroxytryptamine receptor 5A (HTR5A, Homo sapiens, UniProt P47898)
PIK3CD: Phosphatidylinositol 4,5-bisphosphate 3-kinase catalytic subunit delta isoform (PIK3CD, Homo sapiens, UniProt O00329)
DRD4: D(4) dopamine receptor (DRD4, Homo sapiens, UniProt P21917)

| SMILES | target | test | setting | measurement | value |
| --- | --- | --- | --- | --- | --- |
| O=S(=O)(c1ccc(F)cc1)N1CCN(c2ccnc(NCc3ccncc3)c2)CC1 | Kir1 channel protein | ion flux, inhibitor | – | IC50 | 4000 to 9000 nM |
| CN1CCN(c2ccc(Nc3ncc4cc(C#N)c(=O)n(C5CCCC5)c4n3)cc2)CC1 | Ribosomal protein S6 kinase alpha-5 (RPS6KA5, Homo sapiens, UniProt O75582) | enzyme activity, inhibitor | – | IC50 | 9210 nM |
| O=S(=O)(c1ccc(F)cc1)N1CCN(c2ccc(C(F)(F)F)c(NCc3ccncc3)c2)CC1 | Kir1 channel protein | ion flux, inhibitor | – | IC50 | 4000 to 9000 nM |
| CC1=C(O)C(=O)OC1C (stereo not shown) | OR8D1 (Homo sapiens, UniProt Q8WZ84, R293A) | cAMP, agonist, luciferase | – | EC50 | 13500 nM |
| CS(=O)(=O)C1(CNCc2ccc(Br)c3cccnc23)CC1 | HTR5A | ligand displacement, radioligand | – | Ki | 178 nM |
| CC(=O)CC(=O)SCCNC(=O)CCNC(=O)[C@H](O)C(C)(C)COP(=O)(O)OP(=O)(O)OC[C@H]1O[C@@H](n2cnc3c(N)ncnc32)[C@H](O)[C@@H]1OP(=O)(O)O | IVD (Homo sapiens, UniProt P26440) | binding, absorbance | – | Kd | ~18000 nM |
| CS(=O)(=O)C1(CNCc2ccc(Cl)c3cccnc23)CC1 | HTR5A | ligand displacement, radioligand | – | Ki | 126 nM |
| C=CC(=O)Nc1cc(Nc2nccc(Nc3cc(Cl)c(F)cc3C(C)(C)O)n2)c(OC)cc1N1CC[C@@H](N(C)C)C1 | Receptor tyrosine-protein kinase erbB-4 (ERBB4, Homo sapiens, UniProt Q15303) | enzyme activity, inhibitor | with preincubation | IC50 | 704 nM |
| CS(=O)(=O)N1CCN(c2ccc([N+](=O)[O-])c(NCc3cccnc3)c2)CC1 | Kir1 channel protein | ion flux, inhibitor | – | IC50 | 44000 nM |
| C=CC(=O)N1CCC(C(=O)N(C)CC(=O)N2CCN(c3nc(-c4cnc(N)nc4C(F)F)nc(N4CCOCC4)n3)CC2)CC1 | PIK3CD | binding, competition with immobilised ligand | – | Kd | 2.2 nM |
| CC[C@@H]1C(=O)OC[C@@H]1Cc1cncn1C | Cytochrome P450 2E1 (CYP2E1, Homo sapiens, UniProt P05181) | binding | – | Kd | 26500 nM |
| O=C1c2ccccc2CCN1CCCCN1CCN(c2cccc(Cl)c2Cl)CC1 | HTR5A | ligand displacement, radioligand | – | Ki | 773 nM |
| Oc1cccc(CCC2=NCCN2Cc2ccccc2)c1 | DRD4 | ligand displacement, radioligand | – | Ki | > 10000 nM |
| N#Cc1ccc(N2CCN(S(=O)(=O)c3ccc(F)cc3)CC2)cc1NCc1ccncc1 | Kir1 channel protein | ion flux, inhibitor | – | IC50 | 361 nM |
| COc1ccc2c(c1)C(=O)N(CCN1CCN(c3ccccc3OC)CC1)C2 | DRD4 | ligand displacement, radioligand | – | Ki | 191 nM |
| CNc1nc2cc(OCCCCN3CCC(c4cccc(Cl)c4Cl)CC3)ccc2s1 | HTR5A | ligand displacement, radioligand | – | Ki | 810 nM |
| CCC(=O)N1CCC(C(=O)N(C)CC(=O)N2CCN(c3nc(-c4cnc(N)nc4C(F)F)nc(N4CCOCC4)n3)CC2)CC1 | PIK3CD | binding, competition with immobilised ligand | – | Kd | 4.9 nM |
| CC(C)=CCC/C(C)=C/CC/C(C)=C/CSc1ccccc1C(=O)O | Squalene synthase (Homo sapiens, UniProt P37268) | enzyme activity, inhibitor | – | Ki | 370 nM |
| CCCCCCSC[C@H]1CN(Cc2c[nH]c3c(N)ncnc23)C[C@@H]1O | Aminodeoxyfutalosine nucleosidase (Helicobacter pylori, UniProt Q9ZMY2) | enzyme activity, inhibitor, absorbance | pH 7.4 | Ki | 0.085 nM |
| CC(=O)N[C@@H](Cc1ccccc1)C(=O)N1CCC[C@H]1C(=O)N1CCC[C@H]1C(=O)N1CCC[C@H]1C(=O)N1CCC[C@H]1C(=O)O | Vasodilator-stimulated phosphoprotein (VASP, Homo sapiens, UniProt P50552) | binding, fluorescence | – | Kd | 800000 nM |
| Cc1cnc(-c2ccc(-c3ccc(NC(=O)Nc4c(F)cc(F)cc4F)cc3F)c3c2C(=O)NC3)[nH]1 | Tyrosine-protein kinase BTK (BTK, Homo sapiens, UniProt Q06187) | binding, competition with immobilised ligand | – | Kd | 27 nM |
| COc1ccc(F)cc1C(=O)NCc1ccc(-c2nn([C@@H](C)C(F)(F)F)c(N)c2C(N)=O)cc1 | Tyrosine-protein kinase BTK (BTK, Homo sapiens, UniProt Q06187, C481R) | phosphorylation in cells, inhibitor | – | IC50 | 12.6 nM |
| CCn1c(-c2nc3cc(C(=O)N4CCC[C@@H](N)C4)cc(OC)c3n2C)cc2cccnc21 | Nuclear receptor subfamily 1 group I member 2 (NR1I2, Homo sapiens, UniProt O75469) | reporter gene, agonist, luciferase | – | EC50 | > 50100 nM |
| CCCCCCCNCCCc1ccc([N+](=O)[O-])cc1 | DRD4 | ligand displacement, radioligand | – | Ki | 240 nM |
| Cc1ncsc1-c1ccc(CNC(=O)[C@@H]2C[C@@H](O)CN2C(=O)[C@@H](NC(=O)CCCCCCCCCC(=O)N2CCN(CC[C@H](NC(=O)C3(N)CCN(c4ncnc5[nH]ccc45)CC3)c3ccc(Cl)cc3)CC2)C(C)(C)C)cc1 | RAC-beta serine/threonine-protein kinase (AKT2, Homo sapiens, UniProt P31751) | binding, competition with immobilised ligand | – | Kd | 360 nM |
